Measurements taken from ChEMBL document CHEMBL2169759, “A new class of selective and potent 7-dehydrocholesterol reductase inhibitors” (J Med Chem, 2012).
Active and inactive are the calls of the source. The rule behind the calls is not given here.

What was measured:
[1] = molecular target: 3-beta-hydroxysteroid-Delta(8),Delta(7)-isomerase (Homo sapiens) (UniProt Q15125); assay: Inhibition of delta8,7-isomerase in human HL60 cells assessed as accumulation of zymostenol at 50 uM after 24 hrs by GC/MS analysis; format: cell-based; conditions: HL-60
Sequence of 3-beta-hydroxysteroid-Delta(8),Delta(7)-isomerase (Homo sapiens) (Q15125 whole entry): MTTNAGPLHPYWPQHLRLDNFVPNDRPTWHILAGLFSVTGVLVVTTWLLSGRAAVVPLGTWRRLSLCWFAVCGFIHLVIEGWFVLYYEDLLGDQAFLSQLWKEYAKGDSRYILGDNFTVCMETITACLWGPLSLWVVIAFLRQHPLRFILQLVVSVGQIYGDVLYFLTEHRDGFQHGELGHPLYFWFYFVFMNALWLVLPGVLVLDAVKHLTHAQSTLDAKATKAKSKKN
Method in brief: (§1)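 HL-60 cells (1 × 10⁶) in lipid-free HL-60 medium given inhibitor at 50 μM or 1 μM (ethanol blank) for 24 h at 37 °C, 5% CO2. Pellet saponified in 1 M NaOH, 1 h at 70 °C, then TBME microextraction with cholestane internal standard. GC-MS sterol pattern compared with blanks and with AY 9944 and BM 15.766 references.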

[2] = molecular target: 3-beta-hydroxysteroid-Delta(8),Delta(7)-isomerase (Homo sapiens) (UniProt Q15125); assay: Inhibition of delta8,7-isomerase in human HL60 cells assessed as accumulation of zymostenol at 1 uM after 24 hrs by GC/MS analysis; format: cell-based; conditions: HL-60; method in brief: as §1
[3] = molecular target: T1, 7-dehydrocholesterol reductase (Homo sapiens) (UniProt Q9UBM7); assay: Inhibition of 7-dehydrocholesterol reductase in human HL60 cells assessed as accumulation of 7-dehydrocholesterol at 50 uM after 24 hrs by GC/MS analysis; format: cell-based; conditions: HL-60; method in brief: as §1
T1 sequence (whole entry): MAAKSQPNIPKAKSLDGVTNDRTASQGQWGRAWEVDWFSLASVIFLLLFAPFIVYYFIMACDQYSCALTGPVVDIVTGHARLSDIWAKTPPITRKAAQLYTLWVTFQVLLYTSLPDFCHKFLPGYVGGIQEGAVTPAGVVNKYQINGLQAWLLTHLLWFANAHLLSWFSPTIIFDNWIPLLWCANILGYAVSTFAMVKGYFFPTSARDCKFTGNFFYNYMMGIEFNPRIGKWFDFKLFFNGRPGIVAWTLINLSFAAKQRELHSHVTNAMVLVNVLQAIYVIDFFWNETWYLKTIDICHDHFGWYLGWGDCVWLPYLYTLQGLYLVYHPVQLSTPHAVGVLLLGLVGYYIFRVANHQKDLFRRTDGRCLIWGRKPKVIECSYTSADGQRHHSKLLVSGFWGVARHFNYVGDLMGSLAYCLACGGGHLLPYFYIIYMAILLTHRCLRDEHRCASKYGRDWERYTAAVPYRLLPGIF

[4] = molecular target: T1, 7-dehydrocholesterol reductase (Homo sapiens); assay: Inhibition of 7-dehydrocholesterol reductase in human HL60 cells assessed as accumulation of 7-dehydrocholesterol at 1 uM after 24 hrs by GC/MS analysis; format: cell-based; conditions: HL-60; method in brief: as §1
Yarrowia lipolytica [5] = assay: Antifungal activity against Yarrowia lipolytica DSM 1345 after 48 hrs; format: organism-based; conditions: in vivo
Method in brief: (§2)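 MIC against the yeast strains determined according to DIN 58940-84; clotrimazole as positive control.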

Saccharomyces cerevisiae [6] = assay: Antimicrobial activity against Saccharomyces cerevisiae DSM 1333 after 48 hrs; format: organism-based; conditions: in vivo; method in brief: as §2
Nakaseomyces glabratus [7] = assay: Antifungal activity against Candida glabrata DSM 11226 after 48 hrs; format: organism-based; conditions: in vivo; method in brief: as §2
Yarrowia lipolytica [8] = assay: Antifungal activity against Yarrowia lipolytica DSM 1345 after 36 hrs by disc diffusion method; format: organism-based; conditions: in vivo
Saccharomyces cerevisiae [9] = assay: Antifungal activity against Saccharomyces cerevisiae DSM 1333 after 36 hrs by disc diffusion method; format: organism-based; conditions: in vivo
Nakaseomyces glabratus [10] = assay: Antifungal activity against Candida glabrata DSM 11226 after 36 hrs by disc diffusion method; format: organism-based; conditions: in vivo
[11] = Antifungal activity against Aspergillus brasiliensis DSM 1988 after 36 hrs by disc diffusion method
[12] = Antibacterial activity against Streptococcus entericus DSM 14446 after 36 hrs by disc diffusion method
[13] = Antibacterial activity against Staphylococcus equorum DSM 20675 after 36 hrs by disc diffusion method
[14] = Antibacterial activity against Pseudomonas antimicrobica DSM 8361 after 36 hrs by disc diffusion method; conditions: burkholderia gladioli
Escherichia coli = assay: Antibacterial activity against Escherichia coli DSM 426 after 36 hrs by disc diffusion method; format: organism-based; conditions: in vivo
HL-60 = assay: Cytotoxicity against human HL60 cells after 24 hrs by MTT assay; format: cell-based; conditions: HL-60, 24 h
Method in brief: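 MTT colorimetric assay on HL-60 promyelocytic leukemia cells (RPMI 1640, 10% FBS, no antibiotics, 37 °C, 5% CO2) as a preliminary screen for unspecific cytotoxicity; cisplatin as reference.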

[15] = Antifungal activity against Hyphopichia burtonii DSM 70663 after 36 hrs by disc diffusion method
[16] = molecular target: T2, 7-dehydrocholesterol reductase (Homo sapiens, UniProt Q9UBM7); assay: Inhibition of […]-mediated cholesterol biosynthesis in human HL60 cells assessed as inhibition of 2-[13C]acetate after 24 hrs GC/MS analysis; format: cell-based, HL-60
T2 sequence (Q9UBM7 whole entry): T1 sequence (whole entry)
Method in brief: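 Whole-cell cholesterol synthesis in HL-60 cells, 24 h with inhibitor and sodium 2-¹³C-acetate; six concentrations plus blank, in triplicate. Newly made labeled cholesterol (m/z 372–379, 462–469) measured by GC-MS against cholestane and normalized to Bradford protein. % inhibition against untreated control fitted to a variable-slope sigmoid, bottom fixed at 0, giving IC50; BM 15.766 as reference.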

SMILES | isomerase inhibition (active/not active) [1] | inhibition (active/not active) [2] | 7-dehydrocholesterol accumulation (active/not active) [3] | 7-DHCR inhibition (active/not active) [4] | MIC (Yarrowia lipolytica [5]) [µg/mL] | MIC (Saccharomyces cerevisiae [6]) [µg/mL] | MIC (Nakaseomyces glabratus [7]) [µg/mL] | Activity (Yarrowia lipolytica [8]) | Activity (Saccharomyces cerevisiae [9]) | Activity (Nakaseomyces glabratus [10]) | Activity [11] | Activity [12] | Activity [13] | Activity [14] | Activity (Escherichia coli) | IC50 (HL-60) [µM] | Activity [15] | IC50 [16] [µM]
COc1ccc(CCN2CCc3cc4c(cc3C2)OCO4)cc1 | Active | Active | inactive | inactive | > 20 | > 20 | > 20 | Non-toxic | Non-toxic | Non-toxic | Non-toxic | Non-toxic | Non-toxic | Non-toxic | Non-toxic | > 50 | Non-toxic | –
COc1cccc(CCN2CCc3cc(O)c(OC)cc3C2)c1 | – | – | – | Active | > 20 | > 20 | > 20 | Non-toxic | Non-toxic | Non-toxic | Non-toxic | Non-toxic | Non-toxic | Non-toxic | Non-toxic | > 50 | Non-toxic | 0.12
COc1cc2c(cc1O)CCN(CCc1ccc(OC)c(OC)c1)C2 | – | – | – | Active | > 20 | > 20 | > 20 | Non-toxic | Non-toxic | Non-toxic | Non-toxic | Non-toxic | Non-toxic | Non-toxic | Non-toxic | > 50 | Toxic | 7.3
Clc1ccccc1C(c1ccccc1)(c1ccccc1)n1ccnc1 [CLOTRIMAZOLE] | – | – | – | – | < 1 | < 1 | < 1 | – | – | – | – | – | – | – | – | – | – | –
COc1ccc2c(c1)CCN(CCc1ccccc1)C2 | Active | Active | inactive | inactive | > 20 | > 20 | > 20 | Non-toxic | Non-toxic | Non-toxic | Non-toxic | Non-toxic | Non-toxic | Non-toxic | Non-toxic | > 50 | Non-toxic | –
COc1cc2c(cc1O)CCN(CCc1ccc(F)cc1)C2 | Active | – | Active | Active | > 20 | > 20 | > 20 | Non-toxic | Non-toxic | Non-toxic | Non-toxic | Non-toxic | Non-toxic | Non-toxic | Non-toxic | > 50 | Toxic | –
COc1ccc(CCN2CCc3cc(OC)ccc3C2)cc1 | Active | Active | inactive | inactive | > 20 | > 20 | > 20 | Non-toxic | Non-toxic | Non-toxic | Non-toxic | Non-toxic | Non-toxic | Non-toxic | Non-toxic | > 50 | Non-toxic | –
Oc1ccc(CCN2CCc3cc(O)ccc3C2)cc1 | – | – | Active | inactive | > 20 | > 20 | > 20 | Non-toxic | Non-toxic | Non-toxic | Non-toxic | Non-toxic | Non-toxic | Non-toxic | Non-toxic | > 50 | Non-toxic | –
COc1ccc(CCN2CCc3cc(OC)c(OC)cc3C2)cc1 | Active | Active | inactive | inactive | > 20 | > 20 | > 20 | Non-toxic | Non-toxic | Non-toxic | Non-toxic | Non-toxic | Non-toxic | Non-toxic | Non-toxic | > 50 | Non-toxic | –
COc1cc2c(cc1O)CCN(CCc1ccccc1OC)C2 | – | – | Active | inactive | > 20 | > 20 | > 20 | Non-toxic | Non-toxic | Non-toxic | Non-toxic | Non-toxic | Non-toxic | Non-toxic | Non-toxic | > 50 | Non-toxic | –
O=C(O)c1ccc(CCN2CCN(C/C=C/c3ccc(Cl)cc3)CC2)cc1 | – | – | – | – | – | – | – | – | – | – | – | – | – | – | – | – | – | 0.5
COc1ccc(CCN2CCc3cc(O)c(OC)cc3C2)cc1 | Active | – | Active | Active | > 20 | > 20 | > 20 | Non-toxic | Non-toxic | Non-toxic | Non-toxic | Non-toxic | Non-toxic | Non-toxic | Non-toxic | > 50 | Toxic | –
COc1ccc(CCN2CCc3cc(OC)c(O)cc3C2)cc1 | inactive | inactive | inactive | inactive | > 20 | > 20 | > 20 | Non-toxic | Non-toxic | Non-toxic | Non-toxic | Non-toxic | Non-toxic | Non-toxic | Non-toxic | > 50 | Non-toxic | –
